Activity calls are given as the source filed them. No cut-off for these calls is given here.
How the values were obtained:
[1] = molecular target: T1, Fatty-acid amide hydrolase 1 (Rattus norvegicus, UniProt P97612); experiment: Inhibition of FAAH from rat brain microsomes by RP-HPLC
T1 sequence (P97612 whole entry): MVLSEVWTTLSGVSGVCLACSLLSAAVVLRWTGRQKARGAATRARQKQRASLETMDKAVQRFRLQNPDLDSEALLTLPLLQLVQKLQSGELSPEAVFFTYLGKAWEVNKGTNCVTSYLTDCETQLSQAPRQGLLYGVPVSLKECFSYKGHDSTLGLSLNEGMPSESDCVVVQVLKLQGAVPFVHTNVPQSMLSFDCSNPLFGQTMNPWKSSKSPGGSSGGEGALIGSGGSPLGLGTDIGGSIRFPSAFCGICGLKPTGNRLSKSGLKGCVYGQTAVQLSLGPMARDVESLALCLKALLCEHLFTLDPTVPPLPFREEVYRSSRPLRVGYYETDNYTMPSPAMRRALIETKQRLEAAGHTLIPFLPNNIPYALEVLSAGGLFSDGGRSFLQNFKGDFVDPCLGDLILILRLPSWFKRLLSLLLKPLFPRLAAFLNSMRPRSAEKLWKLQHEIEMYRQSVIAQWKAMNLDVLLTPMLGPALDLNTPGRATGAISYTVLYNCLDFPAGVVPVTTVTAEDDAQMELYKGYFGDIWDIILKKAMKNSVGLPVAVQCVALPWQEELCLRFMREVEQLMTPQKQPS

[2] = inhibition of MAGL up to 10 uM
Outline: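 MAGL set up like the FAAH assay, using pyrene-labelled substrate 1,3-dihydroxypropan-2-yl 4-pyren-1-ylbutanoate; product measured by RP-HPLC with fluorescence detection; highest test concentration 10 μM.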

[3] = molecular target: T2, Fatty-acid amide hydrolase 1 (Rattus norvegicus) (UniProt P97612); experiment: Inhibition of FAAH from rat brain microsomes at 10 uM by RP-HPLC
T2 sequence (whole entry): T1 sequence (P97612 whole entry)
Outline: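 Rat brain microsomes as FAAH source; substrate N-(2-hydroxyethyl)-4-pyren-1-ylbutanamide 100 μM solubilized with Triton X-100 0.2%. Incubated 45 min, then stopped with acetonitrile/methanol plus internal standard 6-pyren-1-ylhexanoic acid. Released 4-pyren-1-ylbutanoic acid quantified directly by RP-HPLC with fluorescence (ex 340, em 380 nm), with vs without inhibitor. Inhibitor max 10 μM; IC50 means of at least two independent determinations.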

[4] = molecular target: T3, Cytosolic phospholipase A2 (Homo sapiens) (UniProt P47712); experiment: Inhibition of cPLA2 from human platelets at 10 uM by RP-HPLC
T3 sequence (whole entry): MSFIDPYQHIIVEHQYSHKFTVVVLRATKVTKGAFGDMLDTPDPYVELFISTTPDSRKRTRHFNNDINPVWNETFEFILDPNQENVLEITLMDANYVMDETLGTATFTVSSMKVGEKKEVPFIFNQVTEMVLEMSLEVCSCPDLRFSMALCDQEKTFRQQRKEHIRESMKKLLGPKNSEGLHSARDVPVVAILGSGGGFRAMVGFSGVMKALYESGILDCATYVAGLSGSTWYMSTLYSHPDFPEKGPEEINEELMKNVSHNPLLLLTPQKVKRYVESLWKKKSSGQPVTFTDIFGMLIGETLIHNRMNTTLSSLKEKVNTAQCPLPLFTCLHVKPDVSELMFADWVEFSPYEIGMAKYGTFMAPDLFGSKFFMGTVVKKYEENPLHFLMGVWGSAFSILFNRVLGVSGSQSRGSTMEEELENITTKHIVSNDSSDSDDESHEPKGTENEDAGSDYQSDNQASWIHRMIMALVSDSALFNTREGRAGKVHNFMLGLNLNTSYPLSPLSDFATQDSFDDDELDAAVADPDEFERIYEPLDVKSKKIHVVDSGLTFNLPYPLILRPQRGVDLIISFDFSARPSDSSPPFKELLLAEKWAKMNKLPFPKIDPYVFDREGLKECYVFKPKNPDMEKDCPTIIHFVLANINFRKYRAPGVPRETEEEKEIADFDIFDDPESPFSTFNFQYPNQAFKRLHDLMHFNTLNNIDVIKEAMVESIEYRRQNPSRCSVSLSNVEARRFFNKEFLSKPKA
Outline: (§1)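 cPLA2α purified from human platelets; substrate sonicated covesicles of SAPC 200 μM and 1,2-dioleoyl-sn-glycerol 100 μM. Reaction 60 min, stopped with acetonitrile/methanol/0.1 M EDTA-Na2 containing 4-undecyloxybenzoic acid internal standard and NDGA. Arachidonic acid released measured by RP-HPLC, UV 200 nm, after solid-phase extraction, with vs without inhibitor; max 10 μM. IC50 means of at least two independent determinations.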

[5] = molecular target: T4, Cytosolic phospholipase A2 (Homo sapiens, UniProt P47712); experiment: Inhibition of cPLA2 from human platelets by RP-HPLC; outline: as §1
T4 sequence (P47712 whole entry): T3 sequence (whole entry)

Compound	IC50 [1]	inhibition [2]	inhibition [3]	inhibition [4]	IC50 [5]
CCCCCCCCc1ccc(OCC(=O)Cn2cnc3ccc(C(=O)O)cc32)cc1	3100 nM	inactive			
CCCCCCCCc1ccc(OCC(=O)Cn2cc(Cl)c3cc(C(=O)O)ccc32)cc1		inactive	inactive		
O=C(CCCCCc1ccccc1)c1nc2ncccc2o1	9 nM			inactive	
CCCCCCCCc1ccc(OCC(=O)Cn2cc(C(C)(C)C)c3cc(C(=O)O)ccc32)cc1		inactive	inactive		
CCCCCCCCc1ccc(OCC(=O)Cn2cc(C(=O)O)c3ccccc32)cc1		inactive	inactive		> 10 µM
CCCCCCCCc1ccc(OCC(=O)Cn2cncc2C(=O)O)cc1		inactive	inactive	18%	> 10 µM
CCCCCCCCc1ccc(OCC(=O)Cn2cc(C(C)=O)c3cc(C(=O)O)ccc32)cc1		inactive	inactive		0.012 µM
CCCCCCCCc1ccc(OCC(=O)Cn2ccc3cc(OC)ccc32)cc1	> 10000 nM	inactive	22%	inactive	
CCCCCCCCc1ccc(OCC(=O)Cn2ccc3c(C(=O)O)cccc32)cc1	> 10000 nM	inactive	40%		> 10 µM
CCCCCCCCc1ccc(OCC(=O)Cn2cc(C(=O)O)c3cc(C(=O)O)ccc32)cc1		inactive	inactive		
CCCCCCCCc1ccc(OCC(=O)Cn2ccc3cc(C)ccc32)cc1		inactive	inactive	inactive	
CCCCCCCCc1ccc(OCC(=O)Cn2ccc3cc(Cl)ccc32)cc1		inactive	inactive	inactive	
CCCCCCCCc1ccc(OCC(=O)Cn2cnc(C(=O)O)c2)cc1	1900 nM	inactive			5.3 µM
CCCCCCCCc1ccc(OCC(=O)Cn2cc(C=O)c3cc(C(=O)O)ccc32)cc1		inactive	inactive		
CCCCCCCCc1ccc(OCC(=O)Cn2cnc3ccccc32)cc1	1000 nM	inactive		36%	> 10 µM
CCCCCCCCc1ccc(OCC(=O)Cn2cccc2)cc1		inactive	inactive	inactive	
CCCCCCCCc1ccc(OCC(=O)Cn2ccc(C(=O)O)n2)cc1	> 10000 nM	inactive	39%		8.2 µM
CCCCC/C=C\C/C=C\C/C=C\C/C=C\CCCC(=O)C(F)(F)F [ARACHIDONYL TRIFLUOROMETHYLKETONE]	3700 nM	inactive			
CCCCCCCCc1ccc(OCC(=O)Cn2cc(C(=O)OC)c3cc(C(=O)O)ccc32)cc1		inactive	inactive		
CCCCCCCCc1ccc(OCC(=O)Cn2cc(C#N)c3cc(C(=O)O)ccc32)cc1		inactive	inactive		
CCCCCCCCc1ccc(OCC(=O)Cn2ccnc2)cc1	760 nM	inactive			0.5 µM
CCCCCCCCc1ccc(OCC(=O)Cn2nccc2C(=O)O)cc1		inactive	inactive	21%	> 10 µM

Compound	IC50 [1]	inhibition [2]	inhibition [3]	inhibition [4]	IC50 [5]
CCCCCCCCCCOc1ccc(OCC(=O)COc2ccc(C(=O)O)cc2)cc1	59 nM	inactive			
CCCCCCCCc1ccc(OCC(=O)Cn2nnc3ccc(C(=O)O)cc32)cc1	200 nM	inactive			
CCCCCCCCc1ccc(OCC(=O)Cn2ncc3ccc(C(=O)O)cc32)cc1	> 10000 nM	inactive	23%		
CCCCCCCCc1ccc(OCC(=O)Cn2cccc2C(=O)O)cc1		inactive	inactive	inactive	
CCCCCCCCc1ccc(OCC(=O)Cn2nnc3cc(C(=O)O)ccc32)cc1	140 nM	inactive			
CCCCCCCCc1ccc(OCC(=O)Cn2ccc3cc(C=O)ccc32)cc1	> 10000 nM	inactive	45%		
CCCCCCCCc1ccc(OCC(=O)Cn2ccc(C(=O)O)c2)cc1	3600 nM	inactive			5 µM
CCCCCCCCc1ccc(OCC(=O)Cn2ccc3cc(C(N)=O)ccc32)cc1	6400 nM	inactive			
CCCCCCCCc1ccc(OCC(=O)Cn2nnc3ccccc32)cc1	47 nM	inactive			2.2 µM
CCCCCCCCc1ccc(OCC(=O)Cn2ccc3cc(C(=O)O)ccc32)cc1	2800 nM	inactive			
CC(C)CN(Cc1ccccc1-c1ccccc1)[C@@H]1C[C@@H](CNC(=O)/C=C/c2ccc(/C=C3\SC(=O)NC3=O)cc2)N(C(=O)c2ccccc2C(=O)c2ccc(F)cc2F)C1			inactive		0.031 µM
CCCCCCCCc1ccc(OCC(=O)Cn2cccn2)cc1	2000 nM	inactive		43%	> 10 µM
CCCCCCCCc1ccc(OCC(=O)Cn2ccc3cc(C(=O)OC)ccc32)cc1		inactive	inactive		> 10 µM
CCCCCCCCc1ccc(OCC(=O)Cn2ncc3cc(C(=O)O)ccc32)cc1	160 nM	inactive			
CCCCCCCCc1ccc(OCC(=O)Cn2cnc3cc(C(=O)O)ccc32)cc1	610 nM	inactive			
CCCCCCCCc1ccc(OCC(=O)Cn2c(C(=O)O)cc3ccccc32)cc1		inactive	inactive	inactive	
NC(=O)c1cccc(-c2cccc(OC(=O)NC3CCCCC3)c2)c1				inactive	
CCCCCCCCc1ccc(OCC(=O)Cn2cc(C(=O)O)cn2)cc1	110 nM	inactive			1.8 µM
CCCCCCCCc1ccc(OCC(=O)Cn2ccc3ccccc32)cc1		inactive	inactive	inactive	
CCCCCCCCc1ccc(OCC(=O)Cn2ncc3ccccc32)cc1	5000 nM	inactive		inactive	
CCCCCCCCc1ccc(OCC(=O)Cn2ccc3cc(C#N)ccc32)cc1	> 10000 nM	inactive	42%		> 10 µM
CCCCCCCCc1ccc(OCC(=O)Cn2ccc3ccc(C(=O)O)cc32)cc1		inactive	inactive		

From ChEMBL document CHEMBL1157719, “1-Indol-1-yl-propan-2-ones and related heterocyclic compounds as dual inhibitors of cytosolic phospholipase A(2)alpha and fatty acid amide hydrolase” (Bioorg Med Chem, 2010)
